The list is not random: actives were taken first. Their share in the collection is about 29%.
CYP2C19 inhib: blocks human cytochrome P450 2C19. CYP2C19 Supersomes, luciferin-H EGE luminescence, 30 min. inhibition, % at 5 µM. 96,000 tested, 21% active. AID 778;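 active means CYP2C19 inhibition above a set limit at 5 µM in the primary screen, cut at about 50% in these data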
Target sequence (P33261 whole entry, looked up): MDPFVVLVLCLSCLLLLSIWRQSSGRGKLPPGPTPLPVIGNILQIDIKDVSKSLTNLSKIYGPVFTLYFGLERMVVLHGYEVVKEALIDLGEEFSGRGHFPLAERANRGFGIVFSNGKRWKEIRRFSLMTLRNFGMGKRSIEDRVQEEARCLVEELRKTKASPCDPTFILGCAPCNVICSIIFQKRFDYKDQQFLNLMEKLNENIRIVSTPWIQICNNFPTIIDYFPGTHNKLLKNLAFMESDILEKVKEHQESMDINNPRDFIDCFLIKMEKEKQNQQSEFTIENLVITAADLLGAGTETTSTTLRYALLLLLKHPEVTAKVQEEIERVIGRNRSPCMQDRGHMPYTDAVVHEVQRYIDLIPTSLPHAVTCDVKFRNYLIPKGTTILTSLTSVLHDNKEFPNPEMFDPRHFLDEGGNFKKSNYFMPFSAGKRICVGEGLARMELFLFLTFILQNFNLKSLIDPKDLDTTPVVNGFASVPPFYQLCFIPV
CYP2C9 inhib: inhibitors of human CYP2C9. P11712. CYP2C9 Supersomes, luciferin-H conversion, luminescence. inhibition, % at 5 µM. 96,000 tested, 20% active;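 active means blocking of liver enzyme CYP2C9 beyond about 50% at 5 µM, limit read from the data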
tolC growth inh: E. coli tolC mutant growth inhibition. E. coli BW25113 tolC mutant growth, OD615. growth inhibition, % at 10 µM (by protocol). 65,000 tested, 2.2% active. AID 573;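 active means growth inhibition at or above a cutoff equal to the mean over every tested compound plus 3 SD, cut at about 60% in these data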;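 further: growth measured after 20 h incubation at 37 °C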
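System: E. coli ΔtolC::kan strain BW25113; Buffer or medium: LB broth supplemented with 50 µg/mL kanamycin; Compound: 10 µM final, single dose; Incubation: bacterial growth with compound for 20 h at 37 °C; Signal: A615 absorbance measurement; Evaluation: growth inhibition in percent.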
CYP2C19 activ: cytochrome P450 2C19 (human) activation; activation factor at 5 µM; 96,000 tested, under 10 active; recombinant CYP2C19, luciferin-H EGE luminescence; hits give high values; 0 = fully inhibited enzyme, 1 = untreated enzyme;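 active means activation factor of at least 2 at 5 µM in the primary screen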
CYP2C9 act: increases human cytochrome P450 2C9 activity | recombinant CYP2C9, luciferin-H conversion, luminescence; hits give high values; factor 1 = untreated enzyme, 0 = blocked | 96,000 tested, 1.4% active | P11712 | activation factor at 5 µM | AID 1024;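 active means activation factor of 2 or more for CYP2C9 at a 5 µM dose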
E coli WT exp: E. coli BW25113 growth inhibition, expanded screen; 98,000 tested, 0.15% active; growth inhibition, % at 100 µM; OD600 absorbance;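 active means growth inhibition above about 50% at one test dose, limit read from the data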;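 further: growth measured after 20 h incubation at 37 °C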
Each line names hits and unclear results; the compound was inactive in the other large screens.

CC(C)c1ccc(SCc2noc(C(=O)NCC3CCCO3)c2C(=O)O)cc1 (stereo unspecified)	CYP2C9 inhib 61 (no result: tolC growth inh)
Cc1ccc2nc(NC3=NCN(CCN4CCOCC4)CN3)nc(C)c2c1	none (no result: CYP2C19 inhib, CYP2C9 inhib, CYP2C19 activ, CYP2C9 act, E coli WT exp)
COc1ccc(Cl)cc1NC(=O)c1ocnc1C	CYP2C9 act 2.6
CCCOc1c(Br)cc(/C=N/O)cc1OC	none (no result: tolC growth inh)
COc1ccc(NC(=O)C(CC(C)C)NC(=O)c2ccccc2C)cn1 (stereo unspecified)	CYP2C19 inhib 54, CYP2C9 inhib 52
N#Cc1c(NCCN)nc(-c2ccccc2)c2c1CCCC2	none (no result: tolC growth inh)
CCSC1=C(C#N)C(c2ccccc2C)CC(=O)N1 (stereo unspecified)	none
COc1ccc(S(=O)(=O)N(C)CC(=O)N2CCN(c3ccc(F)cc3)CC2)cc1OC	none (no result: tolC growth inh)
S=C(NN=C1C2CC3CC(C2)CC1C3)Nc1ccccc1	none (no result: tolC growth inh)
Cc1cc(S(=O)(=O)Nc2c(C(=O)O)[nH]c3ccccc23)ccc1F	CYP2C19 inhib 91.9, CYP2C9 inhib 78.6
COc1ccc(C(=O)Oc2c(CN3CCOCC3)cc(Cl)c3cccnc23)cc1	none
CCCCNC(=O)c1ccc2nc(-c3ccco3)c(-c3ccco3)nc2c1	none
CN(C)c1ccc(C(c2nnnn2C(C)(C)C)N2CCN(C(=O)c3ccco3)CC2)cc1 (stereo unspecified)	CYP2C19 inhib 61
O=C1CC(c2ccc(F)cc2)Sc2ccccc2N1 (stereo unspecified)	none (no result: CYP2C19 inhib, CYP2C9 inhib, CYP2C19 activ, CYP2C9 act)
O=C(NCc1ccco1)c1ccc2c(=O)n(CCC3=CCCCC3)c(=O)[nH]c2c1	none
COCCn1nnnc1C(c1ccc(OC)cc1)N1CCC(C)CC1 (stereo unspecified)	CYP2C19 inhib 73
CC(C)CN(Cc1cc2ccccc2[nH]c1=O)C(=O)c1cccnc1	none
CCCCOc1ccc(CNC(=O)NS(=O)(=O)c2ccc(OCC(C)C)cc2)cc1	CYP2C9 inhib 90 (no result: tolC growth inh)
C=CCNC(=O)c1onc(CSc2ccc(F)c(F)c2)c1C(=O)O	CYP2C9 inhib 77 (no result: tolC growth inh)
Nc1ccc2nc(-c3ccc(Cl)cc3)[nH]c2c1	CYP2C19 inhib 59
c1ccc(-n2ncc3c(NCCN4CCCCC4)ncnc32)cc1	none
CC(C)NC(=O)c1ccccc1NC(=O)c1ccccc1N(C)S(C)(=O)=O	none
c1ccc(Oc2cnc3ccccc3n2)cc1	none (no result: tolC growth inh)
CCS(=O)(=O)N1CCCC(C(=O)NC2CCC(C)CC2)C1 (stereo unspecified)	none
COc1ccc(Oc2nccc(-c3ccccc3)c2C#N)cc1	none (no result: tolC growth inh)
Cc1ccc(OCc2nc(C#N)c(N3CCN(Cc4ccccc4)CC3)o2)cc1	CYP2C19 inhib 67.5, CYP2C9 inhib 83.5, tolC growth inh 63.5
CS(=O)(=O)N(CCC(=O)O)Cc1ccccc1	none
O=C(NCc1ccco1)c1cc2c(s1)CSC2	CYP2C9 inhib 56
COc1ccccc1NC(=O)c1cccc(NC(=O)c2ccco2)c1	CYP2C9 act 2.8
Cc1ccc(NC(=O)CSCC#N)cc1	none (no result: tolC growth inh)
Cc1ccccc1Nc1nc(N)nc(CN(C)c2ccccc2)n1	none
Fc1cccc(CN2CCN(c3ncccn3)CC2)c1	none
Cc1ccc(N2C(=O)c3n[nH]c(C)c3C2c2ccco2)cc1 (stereo unspecified)	none (no result: tolC growth inh)
Cc1ccc(NC(=S)NNC(=O)c2ccccc2OC(F)F)cc1	CYP2C9 inhib 56 (no result: tolC growth inh)
CCCCCn1c(N2CCC(Cc3ccccc3)CC2)nc2c1c(=O)[nH]c(=O)n2C	tolC growth inh 71 (no result: CYP2C19 inhib, CYP2C9 inhib, CYP2C19 activ, CYP2C9 act, E coli WT exp)
O=S(=O)(c1cccc2cccnc12)N1CCN(Cc2ccc3c(c2)OCO3)CC1	CYP2C9 act 2.5
COCCOC(=O)C(C#N)c1nc2ccccc2nc1N1CCN(Cc2ccccc2)CC1 (stereo unspecified)	CYP2C19 inhib 80, CYP2C9 inhib 91
Cc1noc(C)c1S(=O)(=O)N(CC(=O)N1CCn2c1nc1ccccc12)c1ccc(C(C)C)cc1	CYP2C19 inhib 57.7, CYP2C9 inhib 87.4
NC(=O)c1ccccc1N/C=C/C(=O)c1ccco1	CYP2C19 inhib 59.6
Cc1c(C(=O)O)nn(-c2ccccc2)c(=O)c1C#N	none
CC1CCC(NC(=O)c2cc3c(=O)n(C)c4ccccc4c3n2C)CC1 (stereo unspecified)	none
COc1ccc(N2C(=O)CC(N3CCN(C4CCc5ccccc5C4)CC3)C2=O)cc1 (stereo unspecified)	none
O=C(NCc1ccco1)c1cnn2c1NC(c1ccc(Br)cc1)CC2C(F)(F)F (stereo unspecified)	CYP2C19 inhib 66, CYP2C9 inhib 87, tolC growth inh 68
O=C(Nc1cccn(Cc2c(Cl)cccc2Cl)c1=O)c1ccc(Cl)cc1Cl	CYP2C19 inhib 65, CYP2C9 inhib 56 (no result: tolC growth inh)
O=C(Cn1cc([N+](=O)[O-])cn1)Nc1ccn(Cc2c(F)c(F)c(F)c(F)c2F)n1	none (no result: tolC growth inh)
CCC(=O)Nc1nc2ccccc2n1Cc1ccccc1	none
CCOc1cc(/C=C(/C#N)c2ccc(F)cc2)ccc1OCc1ccc(C(=O)O)o1	tolC growth inh 82
CSc1nsc(SCC(=O)N2CCCc3ccccc32)n1	CYP2C19 inhib 99.1, CYP2C9 inhib 80.5
CCN(c1ccccc1)S(=O)(=O)c1ccc(N)c(OC)c1	CYP2C19 inhib 62, CYP2C9 act 2.8 (no result: tolC growth inh)
O=C(NCc1ccncc1)c1nnc(Cc2c(F)cccc2Cl)o1	CYP2C19 inhib 80, CYP2C9 inhib 83
CCCCNC(=O)C(CC)Sc1nc2sc(C(=O)OC)c(C)c2c(=O)n1N (stereo unspecified)	none (no result: CYP2C19 inhib, CYP2C9 inhib, tolC growth inh, CYP2C19 activ, CYP2C9 act)
Cc1noc(C)c1COC(=O)CCc1nc2ccccc2c(=O)[nH]1	CYP2C9 inhib 58.6
O=C(Nc1ccc(N2CCOCC2)nc1)c1ccc(Cl)cc1	none (no result: tolC growth inh)
COc1cc(NC(=O)c2ccccc2)cc(OC)c1	none (no result: E coli WT exp)
COc1ccc(-n2nnnc2-c2cnc3cc4c(cc3c2C)OCO4)cc1	none (no result: tolC growth inh)
C=CCc1cccc(/C=N/n2cnnc2)c1O	CYP2C19 inhib 66.3
Cc1ccc2c(C)nc(Nc3nc(CSc4nnnn4-c4ccccc4)cc(=O)[nH]3)nc2c1	CYP2C19 inhib 60, CYP2C9 inhib 88
O=C1CCC(C(=O)Nc2cccc3ccccc23)N1 (stereo unspecified)	none
O=C(COC(=O)CNC(=O)c1ccc(Br)o1)Nc1ccc2c(c1)OCCO2	none
O=C(Nc1ccccc1)N(Cc1ccc2c(c1)OCO2)Cc1nc2ccccc2c(=O)[nH]1	CYP2C9 inhib 60
COc1ccccc1N1CCN(S(=O)(=O)c2ccc(Cl)s2)CC1	CYP2C19 inhib 97, CYP2C9 inhib 96
COc1ccc(C(=O)NCc2cccnc2)cc1OC	none
CCc1cccc(CC)c1-n1c(SCn2nnc3ccccc3c2=O)nnc1-c1cccnc1	CYP2C19 inhib 96, CYP2C9 inhib 93 (no result: tolC growth inh)
CC1CCc2nc(NCCO)nc(C(F)(F)F)c2C1 (stereo unspecified)	none
OC(COCC1CC=CCC1)Cn1cnc2ccccc21 (stereo unspecified)	CYP2C19 inhib 72
CCOc1ccc(S(=O)(=O)NCc2ccncc2)cc1	CYP2C19 inhib 100, CYP2C9 inhib 79 (no result: tolC growth inh)
c1cc(-c2nnc3n2CCC3)[nH]n1	none
O=C(CC(=O)N/N=C/c1ccc(Cl)cc1Cl)NCc1ccccc1	CYP2C19 inhib 55 (no result: tolC growth inh)
